Data set [1] deals with Trypanosoma cruzi. The experiment in a line: Growth inhibition of trypomastigote form of Trypanosoma cruzi Y infected in human U2OS cells at 50 uM measured after 72 hrs by DRAQ5 DNA dye based confocal microscopic analysis relative to control. Format: organism-based. Particulars: Trypanosoma cruzi, Y, U2OS, read-out: GI.
Data set [2] concerns Leishmania infantum. As to the kind of experiment: Growth inhibition of luciferase expressing Leishmania infantum axenic amastigotes infected in human THP1 cells at 10 uM measured after 72 hrs by steady-glo luminescence assay relative to control. Format: organism-based. Particulars: Leishmania infantum, THP-1, 72 h; read-out: GI.
Data set [3] concerns the target T1, Pteridine reductase 1 (Leishmania major, UniProt Q01782).
T1 sequence (Q01782 whole entry): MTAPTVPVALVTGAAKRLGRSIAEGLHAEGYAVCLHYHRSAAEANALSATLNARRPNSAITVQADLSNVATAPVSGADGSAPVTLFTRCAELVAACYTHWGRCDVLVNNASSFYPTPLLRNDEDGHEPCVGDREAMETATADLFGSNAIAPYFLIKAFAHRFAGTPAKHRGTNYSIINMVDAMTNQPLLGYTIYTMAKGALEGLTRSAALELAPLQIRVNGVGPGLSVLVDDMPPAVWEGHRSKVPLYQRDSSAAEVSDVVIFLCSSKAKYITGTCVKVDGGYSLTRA
The experiment in a line: Inhibition of Leishmania major pteridine reductase 1 using di-hydrobiopterine as substrate in presence of NADPH. The essentials: (§1)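 Photometric PTR1 assay with NADPH and dihydrobiopterin substrate. H₄B formation is coupled non-enzymatically to cytochrome c reduction, read as signal increase at 550 nm.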

A short description of data set [4]: Inhibition of N-terminal His-tagged Trypanosoma brucei pteridine reductase 1 using di-hydrobiopterine as substrate measured at 1 min interval for 50 mins in presence of NADPH. The essentials:
as §1

Data set [5] deals with Trypanosoma brucei. As to the kind of experiment: Inhibition of N-terminal His-tagged Trypanosoma brucei pteridine reductase 1 at 50 uM using di-hydrobiopterine as substrate measured at 1 min interval for 50 mins in presence of NADPH relative to control. The essentials: as §1
Data set [6] has as its system Trypanosoma brucei. As to the kind of experiment: Growth inhibition of Trypanosoma brucei bloodstream forms measured after 72 hrs by resazurin-based fluorescence assay. It counts as organism-based. Put shortly:
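Mid-log bloodstream-form T. brucei were seeded at a final 5 x 10^3/mL in supplemented HMI-9 with serial compound dilutions. Cultures ran 72 h at 37 °C, 5% CO₂, then 4 h more after resazurin. Fluorescence was read at ex 540/em 620 nm, and EC₅₀ was fitted by non-linear regression.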
Background: Alamar Blue is a resazurin reagent that responds to reducing activity.

The target of data set [7] is T2, Pteridine reductase 1 (Leishmania major) (UniProt Q01782).
T2 sequence (whole entry): T1 sequence (Q01782 whole entry)
As to the kind of experiment: Inhibition of Leishmania major pteridine reductase 1 at 50 uM using di-hydrobiopterine as substrate in presence of NADPH relative to control. The essentials: as §1

Data set [8] relates to Trypanosoma brucei. The experiment in a line: Growth inhibition of Trypanosoma brucei bloodstream forms at 10 uM measured after 72 hrs by resazurin-based fluorescence assay relative to control. Format: organism-based. To be noted: Trypanosoma brucei, read-out: GI.
The target in data set [9] is Voltage-gated inwardly rectifying potassium channel KCNH2 (Homo sapiens, UniProt Q12809). As to the kind of experiment: Displacement of Tracer Red from human ERG by fluorescence polarization assay.
The target in data set [10] is T3, Cytochrome P450 1A2 (Homo sapiens, UniProt P05177).
T3 sequence (P05177 whole entry): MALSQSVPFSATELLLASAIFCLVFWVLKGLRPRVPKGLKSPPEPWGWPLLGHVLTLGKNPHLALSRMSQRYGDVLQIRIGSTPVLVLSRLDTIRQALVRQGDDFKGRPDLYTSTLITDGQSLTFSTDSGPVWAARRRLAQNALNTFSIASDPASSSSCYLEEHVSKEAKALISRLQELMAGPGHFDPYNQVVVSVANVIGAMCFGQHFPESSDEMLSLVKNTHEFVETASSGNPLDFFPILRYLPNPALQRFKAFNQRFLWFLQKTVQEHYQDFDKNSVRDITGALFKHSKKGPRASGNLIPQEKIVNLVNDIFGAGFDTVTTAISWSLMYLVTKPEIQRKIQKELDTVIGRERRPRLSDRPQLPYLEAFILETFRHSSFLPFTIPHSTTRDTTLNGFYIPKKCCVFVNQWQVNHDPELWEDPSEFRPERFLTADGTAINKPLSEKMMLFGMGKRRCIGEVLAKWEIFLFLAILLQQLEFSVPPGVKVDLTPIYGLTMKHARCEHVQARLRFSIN
As to the kind of experiment: Inhibition of human CYP1A2 expressed in baculovirus infected insect cells using beetle D-luciferin as substrate preincubated for 30 mins followed by NADPH addition and measured after 30 mins by CYP450-Glo assay.

In data set [11] the target is Cytochrome P450 2C9 (Homo sapiens, UniProt P11712). As to the kind of experiment: Inhibition of human CYP2C9 expressed in baculovirus infected insect cells using beetle D-luciferin as substrate preincubated for 30 mins followed by NADPH addition and measured after 30 mins by CYP450-Glo assay.
Data set [12] has as its target Cytochrome P450 2C19 (Homo sapiens, UniProt P33261). The experiment in a line: Inhibition of human CYP2C19 expressed in baculovirus infected insect cells using beetle D-luciferin as substrate preincubated for 30 mins followed by NADPH addition and measured after 30 mins by CYP450-Glo assay.
Data set [13] has as its target Cytochrome P450 2D6 (Homo sapiens, UniProt P10635). The experiment in a line: Inhibition of human CYP2D6 expressed in baculovirus infected insect cells using beetle D-luciferin as substrate preincubated for 30 mins followed by NADPH addition and measured after 30 mins by CYP450-Glo assay.
Data set [14] addresses Cytochrome P450 3A4 (Homo sapiens, UniProt P08684). As to the kind of experiment: Inhibition of human CYP3A4 expressed in baculovirus infected insect cells using beetle D-luciferin as substrate preincubated for 30 mins followed by NADPH addition and measured after 30 mins by CYP450-Glo assay.
Data set [15] in a line: Cytotoxicity against human A549 cells after 48 hrs by Celltiter-glo assay. Format: cell-based. (In general: ATP-based viability assays read luminescence as a measure of living cells.)
Data set [16] is described as follows: Cytotoxicity against human THP1 cells after 72 hrs by MTT assay. It counts as cell-based, THP-1. Particulars: read-out: NOAEL. In general terms: Tetrazolium assays rely on reduction of a dye to a coloured formazan, in cell work by metabolically active cells.
Data set [17] in a line: Cytotoxicity against human U2OS cells assessed as reduction in cell number. It counts as cell-based.
A short description of data set [18]: Mitochondrial toxicity in human 786-O cells measured after 6 hrs by MitoTracker Red chloromethyl-X-rosamine based assay. It counts as cell-based, 786-0.
Data set [19] is described as follows: Selectivity ratio of IC50 for Leishmania major pteridine reductase 1 to IC50 for N-terminal His-tagged Trypanosoma brucei pteridine reductase 1.

One compound from ChEMBL document CHEMBL4387708, “Enhancement of Benzothiazoles as Pteridine Reductase-1 Inhibitors for the Treatment of Trypanosomatidic Infections” (J Med Chem, 2019) can be followed below.

The structures appear in SMILES notation. Active and inactive are the calls of the source. No cut-off for these calls is given here.

One may read the IC50 as the midpoint of a concentration-inhibition curve. A word on the EC50: it is the midpoint of the concentration-response curve. A low value points to a more potent agent. The GI50 is the concentration that inhibits growth by half.

Sequence of Voltage-gated inwardly rectifying potassium channel KCNH2 (Q12809 whole entry): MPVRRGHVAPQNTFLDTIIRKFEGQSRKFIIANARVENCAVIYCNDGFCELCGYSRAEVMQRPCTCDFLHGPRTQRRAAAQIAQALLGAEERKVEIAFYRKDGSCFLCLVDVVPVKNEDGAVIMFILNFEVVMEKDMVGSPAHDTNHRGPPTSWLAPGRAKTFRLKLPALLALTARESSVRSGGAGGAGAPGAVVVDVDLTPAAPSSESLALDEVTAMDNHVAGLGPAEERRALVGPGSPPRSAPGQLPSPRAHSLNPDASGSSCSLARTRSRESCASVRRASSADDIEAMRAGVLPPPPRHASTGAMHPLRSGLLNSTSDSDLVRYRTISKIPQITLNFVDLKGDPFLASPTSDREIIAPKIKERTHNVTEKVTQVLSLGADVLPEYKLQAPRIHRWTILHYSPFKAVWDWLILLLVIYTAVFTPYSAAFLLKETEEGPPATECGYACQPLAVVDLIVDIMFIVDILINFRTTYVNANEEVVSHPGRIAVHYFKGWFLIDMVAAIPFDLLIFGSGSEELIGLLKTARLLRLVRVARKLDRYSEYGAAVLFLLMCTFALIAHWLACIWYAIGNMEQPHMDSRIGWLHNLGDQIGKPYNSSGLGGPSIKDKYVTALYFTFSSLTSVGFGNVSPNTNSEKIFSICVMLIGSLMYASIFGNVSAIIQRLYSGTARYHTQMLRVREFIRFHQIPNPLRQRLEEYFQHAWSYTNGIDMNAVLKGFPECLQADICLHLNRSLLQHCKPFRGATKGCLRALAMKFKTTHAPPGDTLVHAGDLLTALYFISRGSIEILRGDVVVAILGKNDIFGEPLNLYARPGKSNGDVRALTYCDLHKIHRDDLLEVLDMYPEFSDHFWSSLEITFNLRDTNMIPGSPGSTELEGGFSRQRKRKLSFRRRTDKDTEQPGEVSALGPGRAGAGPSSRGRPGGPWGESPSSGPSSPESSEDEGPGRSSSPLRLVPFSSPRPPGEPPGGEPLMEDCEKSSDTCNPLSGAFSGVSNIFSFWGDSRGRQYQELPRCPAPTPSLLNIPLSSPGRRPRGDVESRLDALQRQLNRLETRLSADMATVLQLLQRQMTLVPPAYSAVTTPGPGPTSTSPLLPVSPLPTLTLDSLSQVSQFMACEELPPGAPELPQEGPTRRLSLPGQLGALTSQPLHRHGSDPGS
Sequence of Cytochrome P450 3A4 (P08684 whole entry): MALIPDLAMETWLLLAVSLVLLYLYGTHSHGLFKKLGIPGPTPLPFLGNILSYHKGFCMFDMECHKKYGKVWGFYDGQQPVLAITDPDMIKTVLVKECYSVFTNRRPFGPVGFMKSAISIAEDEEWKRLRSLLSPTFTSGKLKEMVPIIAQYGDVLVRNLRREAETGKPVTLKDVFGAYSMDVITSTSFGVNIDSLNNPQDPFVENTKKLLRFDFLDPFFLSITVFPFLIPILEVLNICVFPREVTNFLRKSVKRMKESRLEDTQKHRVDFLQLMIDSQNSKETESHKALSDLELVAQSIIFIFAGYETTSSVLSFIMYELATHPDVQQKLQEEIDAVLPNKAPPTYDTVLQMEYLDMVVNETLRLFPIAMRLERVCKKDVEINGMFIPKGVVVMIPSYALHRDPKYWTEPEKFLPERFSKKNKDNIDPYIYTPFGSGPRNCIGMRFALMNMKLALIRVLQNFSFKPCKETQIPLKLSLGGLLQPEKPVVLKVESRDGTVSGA
Sequence of Cytochrome P450 2D6 (P10635 whole entry): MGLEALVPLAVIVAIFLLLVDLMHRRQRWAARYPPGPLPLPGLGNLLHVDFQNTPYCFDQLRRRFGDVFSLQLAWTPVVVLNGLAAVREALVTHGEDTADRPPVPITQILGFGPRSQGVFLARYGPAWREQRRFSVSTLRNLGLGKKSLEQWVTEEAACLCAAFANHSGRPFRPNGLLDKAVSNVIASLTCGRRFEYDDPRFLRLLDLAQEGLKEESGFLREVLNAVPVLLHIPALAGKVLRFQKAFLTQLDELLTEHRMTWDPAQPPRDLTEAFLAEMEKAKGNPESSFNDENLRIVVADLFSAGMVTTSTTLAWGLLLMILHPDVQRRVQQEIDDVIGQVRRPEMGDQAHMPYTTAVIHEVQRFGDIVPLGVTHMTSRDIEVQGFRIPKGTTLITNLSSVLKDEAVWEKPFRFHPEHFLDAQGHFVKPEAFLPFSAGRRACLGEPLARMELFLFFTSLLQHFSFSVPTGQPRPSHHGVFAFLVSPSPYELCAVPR
Sequence of Cytochrome P450 2C9 (P11712 whole entry): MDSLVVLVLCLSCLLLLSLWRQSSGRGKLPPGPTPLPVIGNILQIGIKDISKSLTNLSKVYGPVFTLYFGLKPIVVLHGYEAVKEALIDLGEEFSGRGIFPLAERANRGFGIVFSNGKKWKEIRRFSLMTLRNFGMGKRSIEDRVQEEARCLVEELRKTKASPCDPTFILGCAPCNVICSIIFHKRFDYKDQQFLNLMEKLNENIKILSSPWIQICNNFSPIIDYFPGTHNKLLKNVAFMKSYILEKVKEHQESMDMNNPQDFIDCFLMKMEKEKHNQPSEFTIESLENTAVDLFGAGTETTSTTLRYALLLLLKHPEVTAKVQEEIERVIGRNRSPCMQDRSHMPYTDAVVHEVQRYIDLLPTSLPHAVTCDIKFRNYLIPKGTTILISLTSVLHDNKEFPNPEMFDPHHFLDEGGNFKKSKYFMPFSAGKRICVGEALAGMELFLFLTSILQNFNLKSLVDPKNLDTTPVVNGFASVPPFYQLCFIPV
Sequence of Cytochrome P450 2C19 (P33261 whole entry): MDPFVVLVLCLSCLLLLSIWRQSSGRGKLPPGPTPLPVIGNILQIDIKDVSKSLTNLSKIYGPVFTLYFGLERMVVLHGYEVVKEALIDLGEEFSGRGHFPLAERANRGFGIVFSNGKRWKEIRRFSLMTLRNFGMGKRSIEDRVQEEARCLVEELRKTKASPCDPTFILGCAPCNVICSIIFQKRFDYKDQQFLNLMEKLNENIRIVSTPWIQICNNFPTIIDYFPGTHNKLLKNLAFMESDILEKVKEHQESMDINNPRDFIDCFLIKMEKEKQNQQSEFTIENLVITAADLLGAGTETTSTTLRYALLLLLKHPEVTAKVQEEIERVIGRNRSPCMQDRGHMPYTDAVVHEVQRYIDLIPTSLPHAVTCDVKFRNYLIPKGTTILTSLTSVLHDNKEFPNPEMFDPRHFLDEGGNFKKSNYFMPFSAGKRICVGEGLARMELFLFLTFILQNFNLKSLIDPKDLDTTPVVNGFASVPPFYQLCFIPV

`COc1ccc(CN(Cc2ccc(Cl)c(Cl)c2)C(=O)c2ccc3nc(N)sc3c2)cc1OC`: in data set [1], the inhibition at 50 µM worked out at 47.9%. Also, the inhibition at 10 µM in data set [2] is 9%; in [8], over 60%. Further, the IC50 result in data set [3] is “Not Active”; in data set [4], 15.9 µM; in [9], over 25 µM; in data set [10] it was over 25 µM; in [11], under 10 µM; in data set [12], under 10 µM. For the same compound, the IC50 in data set [13] and in data set [14] was under 10 µM each time. The inhibition in data set [5] was over 60%. Further, in data set [6], a half-maximal effect (EC50) was put at 9.7 µM. The inhibition result in data set [7] was “inactive”. The compound also yielded a GI50 at 48 h in data set [15] of over 25 µM. For the same compound, in data set [16], the MNTC at 72 h was 10 to 25 µM. Moreover, the GI50 in [17] was over 25 µM. Besides, the 50% inhibitory concentration (IC50) at 6 h in [18] was 10 to 25 µM. Further, in [19], the Ratio IC50 was 2 to 100.
